# Reference: ChEMBL document CHEMBL4251703, “Linker Variation and Structure-Activity Relationship Analyses of Carboxylic Acid-based Small Molecule STAT3 Inhibitors” (ACS Med Chem Lett, 2018)
# Activity calls are given as the source filed them. No cut-off for these calls is given here.
# Target: Signal transducer and activator of transcription 3 (Mus musculus) (UniProt P42227)
# Assay: (§1) Inhibition of STAT3 DNA binding activity in mouse NIH/3T3 nuclear extract preincubated for 30 mins followed by [32P]hSIE addition measured after 30 mins by electrophoretic mobility shift assay
# In short: (§2)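 STAT3 DNA-binding was measured by EMSA using nuclear extracts of equal total protein from v-Src-transformed fibroblasts containing activated STAT3. Extracts were preincubated for 30 min with 0–100 μM compound, then incubated with radiolabeled hSIE probe.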
# Sequence of Signal transducer and activator of transcription 3 (Mus musculus) (P42227 whole entry): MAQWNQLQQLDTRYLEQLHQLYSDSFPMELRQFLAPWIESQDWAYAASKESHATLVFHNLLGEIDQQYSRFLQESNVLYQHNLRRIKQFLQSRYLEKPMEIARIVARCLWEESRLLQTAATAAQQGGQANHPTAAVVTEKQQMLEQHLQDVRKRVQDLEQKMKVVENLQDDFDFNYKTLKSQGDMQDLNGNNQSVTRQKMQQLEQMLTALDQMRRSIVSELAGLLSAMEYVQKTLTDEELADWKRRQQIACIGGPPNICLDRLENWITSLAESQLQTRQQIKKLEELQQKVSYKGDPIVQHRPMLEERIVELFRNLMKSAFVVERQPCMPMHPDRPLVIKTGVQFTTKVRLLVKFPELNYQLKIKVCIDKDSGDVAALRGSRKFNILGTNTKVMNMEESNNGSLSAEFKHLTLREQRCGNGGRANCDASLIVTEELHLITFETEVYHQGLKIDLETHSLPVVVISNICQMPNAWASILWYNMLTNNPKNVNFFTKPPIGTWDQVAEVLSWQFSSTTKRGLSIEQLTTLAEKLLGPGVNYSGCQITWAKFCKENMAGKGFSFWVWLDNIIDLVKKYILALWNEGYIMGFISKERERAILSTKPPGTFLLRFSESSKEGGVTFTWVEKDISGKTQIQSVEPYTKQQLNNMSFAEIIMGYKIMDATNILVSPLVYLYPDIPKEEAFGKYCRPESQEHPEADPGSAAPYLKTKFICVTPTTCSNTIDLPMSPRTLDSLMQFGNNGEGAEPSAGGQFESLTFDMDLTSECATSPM
row,Structure (SMILES),inhibition
1,O=C(O)c1ccc(N(Cc2ccc(C3CCCCC3)cc2)C(=O)[C@H]2CCCN2S(=O)(=O)c2cc(F)cc(F)c2F)cc1O,inactive
2,CN([C@@H](CCO)C(=O)N(Cc1ccc(C2CCCCC2)cc1)c1ccc(C(=O)O)c(O)c1)S(=O)(=O)c1c(F)c(F)c(F)c(F)c1F,inactive
3,CN(CC(=O)N(Cc1ccc(C2CCCCC2)cc1)c1ccc(C(=O)O)c(O)c1)Cc1c(F)c(F)c(F)c(F)c1F,inactive
4,CN(CC(=O)N(Cc1ccc(C2CCC(F)(F)CC2)cc1)c1ccc(C(=O)O)c(O)c1)S(=O)(=O)c1c(F)c(F)c(F)c(F)c1F,inactive
5,CN([C@H](CCO)C(=O)N(Cc1ccc(C2CCCCC2)cc1)c1ccc(C(=O)O)c(O)c1)S(=O)(=O)c1c(F)c(F)c(F)c(F)c1F,Active
6,CC[C@H](C(=O)N(Cc1ccc(C2CCC(F)(F)CC2)cc1)c1ccc(C(=O)O)c(O)c1)N(C)S(=O)(=O)c1c(F)c(F)c(F)c(F)c1F,inactive
7,CN([C@H](CO)C(=O)N(Cc1ccc(C2CCCCC2)cc1)c1ccc(C(=O)NO)cc1)S(=O)(=O)c1c(F)c(F)c(F)c(F)c1F,Active
8,CN(CC(=O)N(Cc1ccc(N2CCCCC2)cc1)c1ccc(C(=O)O)cc1)S(=O)(=O)c1c(F)c(F)c(F)c(F)c1F,inactive
9,C[C@H](C(=O)N(Cc1ccc(C2CCOCC2)cc1)c1ccc(C(=O)[O-])c(O)c1)N(C)S(=O)(=O)c1c(F)c(F)c(F)c(F)c1F.[Na+],inactive
10,CN(CC(=O)N(Cc1ccc(C2CCCCCC2)cc1)c1ccc(C(=O)O)cc1)S(=O)(=O)c1c(F)c(F)c(F)c(F)c1F,inactive
11,C[C@H](C(=O)N(Cc1ccc(C2CCCCC2)cc1)c1ccc(C(=O)O)c(F)c1)N(C)S(=O)(=O)c1c(F)c(F)c(F)c(F)c1F,inactive
12,CN(CC(=O)N(Cc1ccc(C2CCOCC2)cc1)c1ccc(C(=O)NO)c(O)c1)S(=O)(=O)c1c(F)c(F)c(F)c(F)c1F,inactive
13,CC[C@@H](C(=O)N(Cc1ccc(C2CCCCC2)cc1)c1ccc(C(=O)O)c(O)c1)N(C)S(=O)(=O)c1c(F)c(F)c(F)c(F)c1F,inactive
14,O=C(O)c1ccc(N(Cc2ccc(C3CCCCC3)cc2)C(=O)[C@H]2CCCN2Cc2c(F)c(F)c(F)c(F)c2F)cc1O,inactive
15,CN(CC(=O)N(Cc1ccc(C2CCCCC2)cc1)c1ccc(C(=O)O)[n+]([O-])c1)S(=O)(=O)c1c(F)c(F)c(F)c(F)c1F,inactive
16,CN(CC(=O)N(Cc1ccc(C2CCCCC2)cc1)c1ccc(C(=O)O)nc1)S(=O)(=O)c1c(F)c(F)c(F)c(F)c1F,inactive
17,Cc1cc(N(Cc2ccc(C3CCCCC3)cc2)C(=O)CN(C)S(=O)(=O)c2c(F)c(F)c(F)c(F)c2F)ccc1C(=O)O,inactive
18,CN([C@H](CO)C(=O)N(Cc1ccc(C2CCCCC2)cc1)c1ccc(C(=O)O)c(O)c1)S(=O)(=O)c1c(F)c(F)c(F)c(F)c1F,Active
19,CN(CC(=O)N(Cc1ccc(C2CCOCC2)cc1)c1ccc(C(=O)O)cc1)S(=O)(=O)c1c(F)c(F)c(F)c(F)c1F,inactive
20,CN([C@@H](CC(=O)O)C(=O)N(Cc1ccc(C2CCCCC2)cc1)c1ccc(C(=O)O)c(O)c1)S(=O)(=O)c1c(F)c(F)c(F)c(F)c1F,inactive
21,C[C@@H](O)[C@@H](C(=O)N(Cc1ccc(C2CCCCC2)cc1)c1ccc(C(=O)O)c(O)c1)N(C)S(=O)(=O)c1c(F)c(F)c(F)c(F)c1F,inactive

row,Structure (SMILES),inhibition
1,CN([C@H](CC(=O)O)C(=O)N(Cc1ccc(C2CCCCC2)cc1)c1ccc(C(=O)O)c(O)c1)S(=O)(=O)c1c(F)c(F)c(F)c(F)c1F,Active
2,CN(CC(=O)N(Cc1ccc(C2=CCCCCC2)cc1)c1ccc(C(=O)O)cc1)S(=O)(=O)c1c(F)c(F)c(F)c(F)c1F,inactive
3,C[C@H](O)[C@H](C(=O)N(Cc1ccc(C2CCCCC2)cc1)c1ccc(C(=O)O)c(O)c1)N(C)S(=O)(=O)c1c(F)c(F)c(F)c(F)c1F,Active
4,CC[C@H](C(=O)N(Cc1ccc(C2CCCCC2)cc1)c1ccc(C(=O)O)c(O)c1)N(C)S(=O)(=O)c1c(F)c(F)c(F)c(F)c1F,Active
5,CN(CC(=O)N(Cc1ccc(C2CCCCC2)nc1)c1ccc(C(=O)O)c(O)c1)S(=O)(=O)c1c(F)c(F)c(F)c(F)c1F,inactive
6,CN([C@H](CN)C(=O)N(Cc1ccc(C2CCCCC2)cc1)c1ccc(C(=O)O)c(O)c1)S(=O)(=O)c1c(F)c(F)c(F)c(F)c1F,Active
7,O=C(O)c1ccc(N(Cc2ccc(C3CCCCC3)cc2)C(=O)[C@H]2CCCN2C(=O)c2c(F)c(F)c(F)c(F)c2F)cc1O,inactive
8,C[C@H](C(=O)N(Cc1ccc(C2CCCCC2)cc1)c1c(F)cc(C(=O)O)cc1F)N(C)S(=O)(=O)c1c(F)c(F)c(F)c(F)c1F,inactive
9,CN(CC(=O)N(Cc1ccc(C2CCCCC2)cc1)c1ccc(C(=O)O)c(O)c1)C(=O)c1c(F)c(F)c(F)c(F)c1F,inactive
10,CN([C@@H](CN)C(=O)N(Cc1ccc(C2CCCCC2)cc1)c1ccc(C(=O)O)c(O)c1)S(=O)(=O)c1c(F)c(F)c(F)c(F)c1F,inactive
11,O=C(O)c1ccc(N(Cc2ccc(C3CCCCC3)cc2)C(=O)[C@H]2CCCN2S(=O)(=O)c2c(F)cc(F)c(F)c2F)cc1O,inactive
12,CN([C@@H](CO)C(=O)N(Cc1ccc(C2CCCCC2)cc1)c1ccc(C(=O)O)c(O)c1)S(=O)(=O)c1c(F)c(F)c(F)c(F)c1F,inactive
13,CN(CC(=O)N(Cc1ccc(C2CCCCC2)cc1)c1cccc(CC(=O)O)c1)S(=O)(=O)c1c(F)c(F)c(F)c(F)c1F,inactive
14,CN(CC(=O)N(Cc1ccc(C2CCCCC2)cc1)c1ncc(C(=O)O)o1)S(=O)(=O)c1c(F)c(F)c(F)c(F)c1F,inactive
15,C[C@H](C(=O)N(Cc1ccc(C2CCCCC2)cc1)c1ccc2c(c1)CNC2=O)N(C)S(=O)(=O)c1c(F)c(F)c(F)c(F)c1F,inactive
16,C[C@H](C(=O)N(Cc1ccc(C2CCCCC2)cc1)c1ccc2cn[nH]c2c1)N(C)S(=O)(=O)c1c(F)c(F)c(F)c(F)c1F,inactive
17,CN(CC(=O)N(Cc1ccc(C2CCCCC2)cc1)c1nc(C(=O)O)co1)S(=O)(=O)c1c(F)c(F)c(F)c(F)c1F,inactive
18,CN(CC(=O)N(Cc1ccc(C2CCOCC2)cc1)c1ccc(C(=O)O)c(O)c1)S(=O)(=O)c1c(F)c(F)c(F)c(F)c1F,inactive
19,CN([C@H](CO)C(=O)N(Cc1ccc(C2CCCCC2)cc1)c1ccc(C(=O)O)cc1)S(=O)(=O)c1c(F)c(F)c(F)c(F)c1F,Active
20,Cc1cc(C(=O)O)cc(C)c1N(Cc1ccc(C2CCCCC2)cc1)C(=O)CN(C)S(=O)(=O)c1c(F)c(F)c(F)c(F)c1F,inactive
21,CN(CC(=O)N(Cc1ccc(C2CCNCC2)cc1)c1ccc(C(=O)O)c(O)c1)S(=O)(=O)c1c(F)c(F)c(F)c(F)c1F,inactive

# Target: Signal transducer and activator of transcription 3 (Mus musculus, UniProt P42227)
# Assay: as §1
# In short: as §2
# Sequence of Signal transducer and activator of transcription 3 (P42227 whole entry): as above
row,Structure (SMILES),IC50
1,CN(CC(=O)N(Cc1ccc(C2CCCCC2)cc1)c1ccc(C(=O)O)c(O)c1)S(=O)(=O)c1c(F)cc(F)cc1F,> 26 µM
2,C[C@@H](C(=O)N(Cc1ccc(C2CCCCC2)cc1)c1ccc(C(=O)NO)c(O)c1)N(C)S(=O)(=O)c1c(F)c(F)c(F)c(F)c1F,6.8 µM
3,CN(CC(=O)N(Cc1ccc(C2CCCCC2)cc1)c1ccc(C(=O)O)c(O)c1)S(=O)(=O)c1cc(F)cc(F)c1F,> 26 µM
4,CN(CC(=O)N(Cc1ccc(C2CCCCC2)cc1)c1ccc(C(=O)O)c(O)c1)S(=O)(=O)c1cc(F)cc(F)c1,> 26 µM
5,CN(CC(=O)N(Cc1ccc(C2CCCCC2)cc1)c1ccc(C(=O)O)c(O)c1)S(=O)(=O)c1cccnc1,> 26 µM
6,CN(CC(=O)N(Cc1ccc(C2CCCCC2)cc1)c1ccc(C(=O)O)c(O)c1)S(=O)(=O)c1cc(C(F)(F)F)cc(C(F)(F)F)c1,> 26 µM
7,CN(CC(=O)N(Cc1ccc(C2CCCCC2)cc1)c1ccc(C(=O)O)c(Cl)c1)S(=O)(=O)c1c(F)c(F)c(F)c(F)c1F,8.6 to 14.4 µM
8,CN(CC(=O)N(Cc1ccc(C2CCCCC2)cc1)c1ccc(C(=O)O)c(O)c1)S(=O)(=O)c1ccc(F)c(F)c1F,> 26 µM
9,O=C(NO)c1ccc(N(Cc2ccc(C3CCCCC3)cc2)C(=O)[C@H]2CCCN2S(=O)(=O)c2c(F)c(F)c(F)c(F)c2F)cc1O,5.5 µM
10,CN(CC(=O)N(Cc1ccc(C2CCCCC2)cc1)c1ccc(C(=O)O)c(O)c1)S(=O)(=O)c1cc(F)ccc1F,> 26 µM

# Target: Signal transducer and activator of transcription 3 (Homo sapiens) (UniProt P40763)
# Assay: Inhibition of STAT3 in human MDA-MB-231 cells assessed as reduction in p-STAT3(Y705) level at 5 uM after 1 to 24 hrs by immunoblot analysis
# Type: cell-based
# Sequence of Signal transducer and activator of transcription 3 (Homo sapiens) (P40763 whole entry): as the sequence (P42227 whole entry) above, with D760E counted along it
row,Structure (SMILES),p-STAT3(Y705) reduction (qualitative call)
1,O=C(O)c1ccc(N(Cc2ccc(C3CCCCC3)cc2)C(=O)[C@H]2CCCN2S(=O)(=O)c2c(F)c(F)c(F)c(F)c2F)cc1O,Active
2,O=C(O)c1ccc(N(Cc2ccc(C3CCCCC3)cc2)C(=O)[C@H]2CCCN2S(=O)(=O)c2c(F)c(F)c(F)c(F)c2F)c(F)c1,Active

# Target: Signal transducer and activator of transcription 3 (Homo sapiens) (UniProt P40763)
# Assay: Inhibition of STAT3 in human MDA-MB-468 cells assessed as reduction in p-STAT3(Y705) level at 5 uM after 1 to 24 hrs by immunoblot analysis
# Type: cell-based
row,Structure (SMILES),inhibition
1,O=C(O)c1ccc(N(Cc2ccc(C3CCCCC3)cc2)C(=O)[C@H]2CCCN2S(=O)(=O)c2c(F)c(F)c(F)c(F)c2F)cc1O,Active
2,O=C(O)c1ccc(N(Cc2ccc(C3CCCCC3)cc2)C(=O)[C@H]2CCCN2S(=O)(=O)c2c(F)c(F)c(F)c(F)c2F)c(F)c1,Active

# Test system: MDA-MB-231
# Assay: Cytotoxicity against human MDA-MB-231 cells harboring active STAT3 assessed as decrease in cell viability up to 10 uM after 72 hrs by CyQuant dye based assay
# Type: functional
# In short: (§3)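 Cells were grown in 96-well format and treated once with 0–10 μM compound for 72 h. Viable cells were quantified by CyQuant proliferation assay and plotted as % viability against concentration. Data are mean ± SD of three independent determinations.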
row,Structure (SMILES),Activity
1,O=C(O)c1ccc(N(Cc2ccc(C3CCCCC3)cc2)C(=O)[C@H]2CCCN2S(=O)(=O)c2c(F)c(F)c(F)c(F)c2F)cc1O,Active

# Test system: MDA-MB-468
# Assay: Cytotoxicity against human MDA-MB-468 cells harboring active STAT3 assessed as decrease in cell viability up to 10 uM after 72 hrs by CyQuant dye based assay
# Type: functional
# In short: as §3
row,Structure (SMILES),Activity
1,O=C(O)c1ccc(N(Cc2ccc(C3CCCCC3)cc2)C(=O)[C@H]2CCCN2S(=O)(=O)c2c(F)c(F)c(F)c(F)c2F)cc1O,Active

# Test system: MCF7
# Assay: Cytotoxicity against human MCF7 cells assessed as decrease in cell viability up to 10 uM after 72 hrs by CyQuant dye based assay
# Type: functional
# In short: as §3
row,Structure (SMILES),Activity
1,O=C(O)c1ccc(N(Cc2ccc(C3CCCCC3)cc2)C(=O)[C@H]2CCCN2S(=O)(=O)c2c(F)c(F)c(F)c(F)c2F)cc1O,inactive

# Test system: not listed separately
# Assay: Solubility of the compound in simulated intestinal fluid at pH 6.8
# Type: physicochemical
# In short: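 Aqueous solubility was determined in pH 7.4 PBS and in pH 6.8 buffered simulated intestinal fluid, reported in μg/mL.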
row,Structure (SMILES),solubility
1,C[C@H](C(=O)N(Cc1ccc(C2CCCCC2)cc1)c1ccc(C(=O)[O-])c(O)c1)N(C)S(=O)(=O)c1c(F)c(F)c(F)c(F)c1F.[Na+],127 µg/mL
